As usually defined, the MRT inf is a mean duration of stay, worked out from the concentration-time curve. The IC50 is the midpoint of a concentration-inhibition curve. High values mean weaker potency in that assay, low ones greater potency in that assay.

The source made the active and inactive calls. The rule behind the calls is not given here.

The results in this text go back to ChEMBL document CHEMBL4613270, “Structure-Activity Relationship Study Enables the Discovery of a Novel Berberine Analogue as the RXRα Activator to Inhibit Colon Cancer” (J Med Chem, 2020).

Data set [1] addresses T1, Retinoic acid receptor RXR-alpha (Homo sapiens) (UniProt P19793).
T1 sequence (whole entry): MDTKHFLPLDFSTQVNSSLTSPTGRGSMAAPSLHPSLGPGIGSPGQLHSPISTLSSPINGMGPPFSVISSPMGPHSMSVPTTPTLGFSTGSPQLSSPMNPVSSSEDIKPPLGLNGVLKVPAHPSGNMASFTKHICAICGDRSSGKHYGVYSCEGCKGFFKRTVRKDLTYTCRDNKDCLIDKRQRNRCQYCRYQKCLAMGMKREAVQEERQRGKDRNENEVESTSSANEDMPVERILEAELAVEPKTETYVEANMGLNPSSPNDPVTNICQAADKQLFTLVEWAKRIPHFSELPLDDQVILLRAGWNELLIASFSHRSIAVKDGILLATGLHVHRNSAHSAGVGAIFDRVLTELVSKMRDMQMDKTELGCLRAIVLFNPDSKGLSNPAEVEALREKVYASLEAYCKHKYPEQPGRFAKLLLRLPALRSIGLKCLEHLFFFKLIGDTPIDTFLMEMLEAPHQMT
Nature of the data set: Activation of RXRalpha in human KM12C cells assessed as reduction in c-Myc mRNA expression at 25 to 50 uM incubated for 15 hrs by real-time PCR analysis. The class given is cell-based.

A short description of data set [2]: Toxicity in BALB/c mouse xenografted with human KM12C cells assessed as effect on biochemical parameter by measuring triglyceride level at 100 mg/kg, ig dosed daily for 15 days by automatic chemistry analyzer based analysis (reference value: 0.96 +/- 0.056 mmol/L). The class given is organism-based. The note with it: in vivo, po, 360 h. (In xenograft studies the graft and the host belong to different species.)

Data set [3] addresses T1, Retinoic acid receptor RXR-alpha (Homo sapiens). Nature of the data set: In-vivo activation of RXRalpha in BALB/c mouse xenografted with human KM12C cells assessed as effect on Ki67 protein expression at 100 mg/kg, ig dosed daily for 15 days by immunohistochemistry analysis. It is filed as functional, organism-based.
Data set [4] in a line: MRT (infinity) in Sprague-Dawley rat at 100 mg/kg, ig measured after 0.083 to 36 hrs by LC-MS/MS analysis. The class given is ADME, organism-based. The conditions noted are these: in vivo, po. Put shortly: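 SD rats (200 ± 20 g) randomized to three groups; single intragastric dose of 100 mg/kg or vehicle (0.5% CMC-Na). Tail-vein blood (0.5 mL) drawn at 0.083, 0.25, 0.5, 1, 2, 4, 8, 12, 24 and 36 h. Plasma separated by centrifugation at 2000 rpm for 10 min, frozen at -80 °C, then quantified by LC-MS/MS.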

The target in data set [5] is T1, Retinoic acid receptor RXR-alpha (Homo sapiens). Nature of the data set: Activation of RXRalpha in human HCT116 cells assessed as inhibition of Wnt/beta-catenin-dependent transcriptional activity at 30 to 60 uM incubated for 15 hrs by TOP/FOP luciferase assay. It is filed as cell-based. The conditions noted are these: HCT-116. Put shortly:
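TOP/FOP reporter: cells co-transfected by lipofection with pRL-TK plus TOPflash or FOPflash; compound added 20 h after transfection for 15 h; passive lysis at 4 °C, 1 h; firefly and Renilla luciferase measured by dual-luciferase assay.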

Data set [6] has as its system SW-620. Nature of the data set: Inhibition of cell proliferation of human SW620 cells incubated for 15 hrs by MTT assay. It is filed as functional, cell-based. The conditions noted are these: SW-620, 15 h. Put shortly:
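Cells plated at 1×10⁴ per well, incubated overnight at 37 °C, then exposed to a concentration series for 15 h. MTT (5 mg/mL stock) added for 4 h at 37 °C. Formazan dissolved in DMSO and absorbance read at 570 nm. IC50 derived from the dose-response curve.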
(In general: Formazan colour is commonly taken as a measure of viable cells.)

Data set [7] deals with T1, Retinoic acid receptor RXR-alpha (Homo sapiens). Put plainly: In-vivo activation of RXRalpha in BALB/c mouse xenografted with human KM12C cells assessed as reduction in Cdc2 mRNA expression at 100 mg/kg, ig dosed daily for 15 days by real-time PCR analysis. It is filed as functional, organism-based. The method in brief:
(§1)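 KM12C cells (1×10^6 per mouse in 100 μL HBSS) injected subcutaneously into both flanks of nude mice; after seven days, randomized to three groups, dosed intragastrically once daily for 15 days with vehicle (CMC-Na) or 100 mg/kg compound; mice euthanized and tumors removed for analysis.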

A short description of data set [8]: Toxicity in BALB/c mouse xenografted with human KM12C cells assessed as effect on biochemical parameter by measuring ALP level at 100 mg/kg, ig dosed daily for 15 days by automatic chemistry analyzer based analysis (reference value: 76.53 +/- 4.31 U/L). The note with it: in vivo, po, 360 h. It is filed as organism-based.
The target of data set [9] is T1, Retinoic acid receptor RXR-alpha (Homo sapiens). Nature of the data set: In-vivo activation of RXRalpha in BALB/c mouse xenografted with human KM12C cells assessed as induction of beta-catenin protein degradation at 100 mg/kg, ig dosed daily for 15 days by immunohistochemistry analysis. The class given is functional, organism-based. The method in brief: as §1

Data set [10] has as its system KM12C. Nature of the data set: Activation of RXRalpha R371S mutant LBD (unknown origin) expressed in human KM12C cells at 50 uM incubated for 15 hrs by luciferase reporter gene assay. The class given is cell-based. Put shortly: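 KM12C cells co-transfected with pG5luc and pBIND-RXRα-LBD (wild type or mutants) using Lipofectamine 2000. Twenty hours after transfection, compound added at 50 μM for 15 h. Cells lysed in passive lysis buffer (4 °C, 1 h), then firefly and Renilla luciferase read by dual-luciferase assay. Basal level normalized to 1.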

A short description of data set [11]: Toxicity in BALB/c mouse xenografted with human KM12C cells assessed as effect on biochemical parameter by measuring creatinine level at 100 mg/kg, ig dosed daily for 15 days by automatic chemistry analyzer based analysis (reference value: 27.02 +/- 1.22 umol/L). The class given is organism-based. The note with it: in vivo, po, 360 h.
Data set [12] concerns the target T1, Retinoic acid receptor RXR-alpha (Homo sapiens). Nature of the data set: In-vivo activation of RXRalpha in BALB/c mouse xenografted with human KM12C cells assessed as reduction in Cdc2 protein expression at 100 mg/kg, ig dosed daily for 15 days by Western blot analysis. The class given is functional, organism-based. The method in brief: as §1
Data set [13] can be described thus: Toxicity in BALB/c mouse xenografted with human KM12C cells assessed as effect on biochemical parameter by measuring total cholesterol level at 100 mg/kg, ig dosed daily for 15 days by automatic chemistry analyzer based analysis (reference value: 2.32 +/- 0.11 mmol/L). It is filed as organism-based. The note with it: in vivo, po, 360 h.
For data set [14], the target named is T1, Retinoic acid receptor RXR-alpha (Homo sapiens). Nature of the data set: Activation of RXRalpha in human HCT116 cells assessed as reduction in Cdc2 protein expression at 30 to 60 uM incubated for 15 hrs by Western blot analysis. The class given is cell-based. The note with it: HCT-116. On the technique in general: In western blotting, separated proteins are transferred to a membrane and probed.

Data set [15] shares this target. Put plainly: Activation of RXRalpha in human SW620 cells assessed as […] crease in p21 (WAF1/CIP1) mRNA expression at 40 to 80 uM incubated for 15 hrs by real-time PCR analysis. It is filed as cell-based. The note with it: SW-620.
For data set [16] the target is unchanged. Nature of the data set: In-vivo activation of RXRalpha in BALB/c mouse xenografted with human KM12C cells assessed as increase in p21 (WAF1/CIP) protein expression at 100 mg/kg, ig dosed daily for 15 days by Western blot analysis. It is filed as functional, organism-based.
The target is the same in data set [17]. Put plainly: Activation of RXRalpha (unknown origin) expressed in human HCT116 cells co-expressing beta-catenin and c-Cbl assessed as induction of beta-caten interaction with c-Cbl at 30 to 60 uM incubated for 15 hrs by mammalian two-hybrid assay. It is filed as cell-based. The conditions noted are these: HCT-116. The method in brief: (§2)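 Mammalian two-hybrid: cells co-transfected by lipofection with pBIND-β-catenin/S33Y plus pACT-RXRα (RXRα–β-catenin) or pACT-c-Cbl (β-catenin–c-Cbl); 20 h after transfection, compound added for 15 h; cells lysed in passive lysis buffer, 4 °C, 1 h; firefly and Renilla luciferase read by dual-luciferase kit.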

The target is the same in data set [18]. Put plainly: Activation of RXRalpha (unknown origin) expressed in human SW620 cells co-expressing beta-catenin and c-Cbl assessed as induction of beta-caten interaction with c-Cbl at 40 to 80 uM incubated for 15 hrs by mammalian two-hybrid assay. The class given is cell-based. The note with it: SW-620. Put shortly:
as §2

Consider `COc1ccc2c(c1)CC[n+]1cc3c(OC)cccc3cc1-2.[Cl-]`, for which the outcome in data set [1], in [3], in data set [5], in [7], in data set [9] and in data set [12] was Active. For the same molecule, the result in data set [14], in [15], in data set [16], in [17] and in data set [18] was Active. The Activity amounted to 0.74 mmol/L in data set [2], 78.35 U/L in data set [8], 28.95 µmol/L in data set [11] and 2.49 mmol/L in [13]. Moreover, the MRT inf in data set [4] was 15.7 h. In addition, the midpoint of inhibition in data set [6], the IC50, lay at 36.2 µM. In data set [10], the result was inactive.

As for `COc1ccc2cc3[n+](cc2c1OC)CCc1cc2c(cc1-3)OCO2.[Cl-]` [BERBERINE CHLORIDE], the result in [1], in data set [3], in data set [5], in data set [7], in [9] and in [12] was Active. Also, the result in [14], in data set [15], in data set [16], in data set [17] and in data set [18] was Active. Further, the Activity in data set [2] amounted to 0.77 mmol/L; in data set [8] it was 71.28 U/L; in [11], 24.36 µmol/L; in [13], 2.35 mmol/L. In addition, the MRT inf in data set [4] came to 31.5 h. This molecule registered an IC50 in data set [6] of 126 µM. The result in [10] was inactive.
